# Bioassay records (PubChem)
# HNF4A DNA FP: change in binding of human HNF4 alpha to DNA. P41235. HNF4a-FITC DNA binding, fluorescence polarization, 1 h. activity change, % at 10 µM. 360,000 compounds, 0.3% hits. AID 1224865; in the data active means activity change above about 30%, passing the limit was not always enough
# Target sequence (P41235 whole entry, looked up): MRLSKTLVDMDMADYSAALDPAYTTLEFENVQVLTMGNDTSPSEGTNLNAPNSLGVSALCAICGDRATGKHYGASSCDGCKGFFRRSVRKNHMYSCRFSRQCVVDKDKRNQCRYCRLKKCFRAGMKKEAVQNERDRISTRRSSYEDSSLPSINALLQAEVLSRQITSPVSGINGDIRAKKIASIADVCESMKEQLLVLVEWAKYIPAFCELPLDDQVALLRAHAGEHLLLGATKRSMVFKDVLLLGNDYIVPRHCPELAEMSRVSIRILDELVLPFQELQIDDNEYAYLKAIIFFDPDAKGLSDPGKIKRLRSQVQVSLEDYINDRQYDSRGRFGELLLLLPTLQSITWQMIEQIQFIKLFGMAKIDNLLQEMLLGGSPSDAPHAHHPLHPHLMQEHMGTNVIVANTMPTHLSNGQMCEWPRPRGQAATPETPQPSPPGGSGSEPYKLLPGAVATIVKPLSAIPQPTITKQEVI
# Rev-erbA mod: Rev-erb alpha (human) modulation; Rev-erbα–FITC-DNA binding, fluorescence polarization, 90 min; 370,000 compounds, 0.79% hits; P20393; activity, % at 10 µM; AID 1259318;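 active means activity above about 14%, limit read from the data; passing the limit was not always enough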
# CSN deneddyl inh: CSN deneddylation inhibition | Q92905 | Purified CSN, SCF-Nedd8-OG deneddylation, fluorescence polarization | inhibition, % at 12.5 µM | 360,000 compounds, 0.38% hits;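 active means pattern-corrected inhibition above about 35%, with an unprinted fluorescence ratio check between 0.5 and 1.5, limit read from the data, passing the limit was not always enough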
#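 Schedule: reaction 90 min, room temperature / Assay system: HEK293T-derived human Csn5 enzyme / Input: Csn5 at 0.24 nM final / Measure: inhibition of Csn5 cleavage, % / Control set: substrate-only high control, full reaction low control / Technique: fluorescence polarization of the substrate / Buffer or medium: Tris/NaCl/DTT buffer, pH 7.5 / Reagent: SCFSkp2-Nedd8OG substrate at 10 nM final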
# TPT1 inhibitor: inhibitors of Candida albicans tRNA 2'-phosphotransferase TPT1 | recombinant caTPT1, FP RNA substrate dephosphorylation | inhibition, % at 5 µM | 300,000 compounds, 0.81% hits | AID 1962;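 active means inhibition above the mean of all tested compounds plus 3 SD, set per screening campaign, cut at about 24% in these data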
# caTPT1 confirm: confirmation of Candida albicans TPT1 inhibitors. inhibition, % at 5 µM. shares compounds with TPT1 inhibitor. 2,400 compounds, 74% hits. recombinant caTPT1, fluorescence polarization, RNase T1 coupled;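 active means inhibition above the primary screen limit, the mean inhibition of all tested compounds plus 3 SD, cut at about 25% in these data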
# RNase T1 inh: counter-screen for TPT1 inhibitors: inhibitors of Aspergillus oryzae RNase T1. shares compounds with TPT1 inhibitor. RNase T1 cleavage, fluorescence polarization, 1536-well. inhibition, % at 5 µM. 2,400 compounds, 83% hits;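 active means inhibition above the solvent-only control well mean plus 3 SD, limit set per screening run, cut at about 23% in these data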;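 further: inhibitors block cleavage so intact labeled substrate keeps polarization high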
# A number is an active result; 0 = inactive; - = no result shown. Only some compounds are listed: those with a hit (about 1.7% of all), similar ones and a draw of the others.
SMILES,HNF4A DNA FP,Rev-erbA mod,CSN deneddyl inh,TPT1 inhibitor,caTPT1 confirm,RNase T1 inh
COC1=CCC2([N+](=O)[O-])CN(C)CC1([N+](=O)[O-])C2 (stereo not given),0,0,0,0,-,-
Cc1cc(/C=C2\C(=O)NC(=O)N(c3ccc(Cl)cc3)C2=O)c(C)n1-c1sc2c(c1C#N)CCCC2,0,0,0,46,0,28
Cc1cc(C)nc(NS(=O)(=O)c2ccc(N=Cc3c(O)n(C)c(=O)n(C)c3=O)cc2)n1,0,0,0,0,-,-
CCCCCn1c(=O)c(C(=O)Nc2cnccn2)c(O)c2ccccc21,0,0,0,0,-,-
C=CCN1C(=O)/C(=C\c2ccc(N3CCOCC3)o2)C(=O)NC1=S,56,0,0,108,120,124
CCC1(C)CC(=O)NC(=O)C1,-,0,-,-,-,-
CC1(C)C(C=C(Cl)Cl)C1C(=O)OC(C#N)c1cccc(Oc2ccccc2)c1 (stereo not given),-,0,-,-,-,-
Cc1ccc(/C=C2/C(=O)NC(=O)N(Cc3ccc(F)cc3)C2=O)o1,-,0,-,35,0,26
CCOc1ccc(N2C(=O)/C(=C/c3ccc(C)o3)C(=O)NC2=S)cc1,0,0,0,32,47,57
CCCCN1C(=O)/C(=C/c2ccc(N3CCCCCC3)cc2)C(=O)NC1=S,-,-,-,36,33,43
COc1ccc2[nH]c3c(c2c1)CCN=C3C,0,0,0,33,0,0
O=C(O)CN1C(=O)CN=C(c2ccccn2)c2cc(Cl)ccc21,0,0,0,0,-,-
Cc1ccc2c(c1)Oc1ccccc1N=C2,0,0,0,-,-,-
Cc1ccnc(NS(=O)(=O)c2ccc(N=Cc3c(O)n(C)c(=O)n(C)c3=O)cc2)n1,0,0,0,85,62,77
O=C1NC(=O)N(Cc2ccc(F)cc2)C(=O)/C1=C\c1ccoc1,60,0,0,163,67,81
CCN(CC)Cc1nccn1-c1ccc([N+](=O)[O-])cc1C(=O)c1ccccc1Cl,-,0,-,-,-,-
Oc1ccccc1-c1ccccc1,-,0,-,-,-,-
COC(=O)C1=C(c2cc3ccccc3o2)C[C@@H]2CC[C@H]1N2C(=O)N1CCOCC1,0,0,0,0,-,-
O=C1OC(c2ccc(O)c(S(=O)(=O)O)c2)(c2ccc(O)c(S(=O)(=O)O)c2)c2c(Br)c(Br)c(Br)c(Br)c21,-,0,-,-,-,-
Cc1cccc(N2C(=O)/C(=C/c3ccc(CN(CCC#N)S(C)(=O)=O)o3)C(=O)NC2=S)c1,0,0,0,34,0,29
CN1CCN(CCOC2c3ccccc3CSc3ccc(Cl)cc32)CC1 (stereo not given),0,0,0,55,0,0
CN1C(=O)/C(=C/c2ccc(N3CCCCCC3)o2)C(=O)NC1=S,0,-,0,167,145,138
CC(C)(C)c1ccc(O)cc1,-,0,-,-,-,-
CN1CCN(c2ccc(/C=C3\C(=O)NC(=S)N(c4cccc(Br)c4)C3=O)o2)CC1,0,0,0,132,152,142
Cc1ccc(N2C(=O)/C(=C/c3ccc(CN(CCC#N)S(C)(=O)=O)o3)C(=O)NC2=S)cc1C,-,-,-,46,48,57
SMILES,HNF4A DNA FP,Rev-erbA mod,CSN deneddyl inh,TPT1 inhibitor,caTPT1 confirm,RNase T1 inh
O=C1NC(=O)N(Cc2ccc(F)cc2)C(=O)/C1=C/c1cccs1,0,0,0,0,-,-
CCC(C)N1C(=O)/C(=C\c2ccc(N3CCCCCC3)cc2)C(=O)NC1=S (stereo not given),0,0,0,25,37,58
CCCCCn1c(NC(=O)c2ccco2)c(C(=O)OCC)c2nc3ccccc3nc21,0,-,0,36,31,43
Cc1c(CCN)ccc2c1[nH]c1ccccc12,0,0,0,0,-,-
CCOP(=O)(OCC)C(NC(=O)c1ccc(Cl)cc1)=C(Cl)Cl,0,0,0,49,0,0
O=C1Nc2cc(C(=O)N3CCC4(CC3)OCCO4)ccc2NC1CSCc1cccc(F)c1 (stereo not given),-,-,-,61,96,101
Cc1nc2ccccc2c(=O)n1-c1ccc(Br)cc1[N+](=O)[O-],0,0,0,0,-,-
CCCCn1c(=O)c(C(=O)Nc2ccccc2S(N)(=O)=O)c(O)c2ccccc21,0,0,0,0,-,-
CCOC(=O)c1c(-n2c(C)cc(/C=C3\C(=O)NC(=O)N(C)C3=O)c2C)sc2c1CCCC2,0,0,0,0,-,-
